For orientation: Ki means the dissociation constant of the complex between target and ligand, obtained from inhibition or displacement. Low values mean higher affinity, high ones lower affinity. As a reminder, the IC50 is the concentration that gives 50% inhibition.

This is an account of results in PMC3016492 (Cellular and Molecular Life Sciences: CMLS, 2010).

Assay [1] addresses T1, MK5 (Homo sapiens, UniProt Q8IW41).
T1 sequence (Q8IW41 1-473): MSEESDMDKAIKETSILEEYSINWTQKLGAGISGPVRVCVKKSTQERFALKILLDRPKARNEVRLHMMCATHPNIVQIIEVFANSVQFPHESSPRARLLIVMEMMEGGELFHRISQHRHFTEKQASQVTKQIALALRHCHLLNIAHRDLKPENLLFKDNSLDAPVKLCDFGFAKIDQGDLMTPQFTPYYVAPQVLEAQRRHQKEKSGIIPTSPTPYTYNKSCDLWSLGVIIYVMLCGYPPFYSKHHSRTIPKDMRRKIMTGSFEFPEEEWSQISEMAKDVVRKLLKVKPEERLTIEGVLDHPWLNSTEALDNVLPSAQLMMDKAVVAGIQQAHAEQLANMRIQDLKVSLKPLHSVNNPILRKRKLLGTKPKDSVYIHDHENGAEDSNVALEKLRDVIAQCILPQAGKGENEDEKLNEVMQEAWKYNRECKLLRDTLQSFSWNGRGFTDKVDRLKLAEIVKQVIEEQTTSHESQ
The assay is described as follows: MK5 kinase activity against PRAKtide substrate peptide. Format: biochemical. Particulars: for inhibition of MK5 enzyme activity (in words): initial screening at 2 mM.

In assay [2] the target is T1, MK5. Conditions: read-out: IC50 MK5; cited from earlier work.
Assay [3] deals with ERK2 (Homo sapiens, UniProt P28482). Particulars: 10 μM; cited from earlier work.
Sequence of ERK2 (P28482 whole entry): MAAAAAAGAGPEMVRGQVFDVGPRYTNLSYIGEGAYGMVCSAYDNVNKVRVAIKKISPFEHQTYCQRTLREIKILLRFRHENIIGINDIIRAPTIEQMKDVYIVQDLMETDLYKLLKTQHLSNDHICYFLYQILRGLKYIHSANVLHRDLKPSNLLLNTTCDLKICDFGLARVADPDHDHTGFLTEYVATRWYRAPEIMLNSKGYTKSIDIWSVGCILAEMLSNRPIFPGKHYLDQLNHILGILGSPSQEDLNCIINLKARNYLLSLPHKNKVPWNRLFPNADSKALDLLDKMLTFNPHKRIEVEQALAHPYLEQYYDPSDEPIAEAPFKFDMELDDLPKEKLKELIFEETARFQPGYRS
For assay [4], the target named is T2, DYRK1A (Homo sapiens, UniProt Q13627). Particulars: 10 μM; cited from earlier work.
Assay [5] has as its system ROCK-II. Particulars: 10 μM; cited from earlier work.
Assay [6] concerns the target T3, PDK1 (Homo sapiens, UniProt O15530).
T3 sequence (O15530 1-556): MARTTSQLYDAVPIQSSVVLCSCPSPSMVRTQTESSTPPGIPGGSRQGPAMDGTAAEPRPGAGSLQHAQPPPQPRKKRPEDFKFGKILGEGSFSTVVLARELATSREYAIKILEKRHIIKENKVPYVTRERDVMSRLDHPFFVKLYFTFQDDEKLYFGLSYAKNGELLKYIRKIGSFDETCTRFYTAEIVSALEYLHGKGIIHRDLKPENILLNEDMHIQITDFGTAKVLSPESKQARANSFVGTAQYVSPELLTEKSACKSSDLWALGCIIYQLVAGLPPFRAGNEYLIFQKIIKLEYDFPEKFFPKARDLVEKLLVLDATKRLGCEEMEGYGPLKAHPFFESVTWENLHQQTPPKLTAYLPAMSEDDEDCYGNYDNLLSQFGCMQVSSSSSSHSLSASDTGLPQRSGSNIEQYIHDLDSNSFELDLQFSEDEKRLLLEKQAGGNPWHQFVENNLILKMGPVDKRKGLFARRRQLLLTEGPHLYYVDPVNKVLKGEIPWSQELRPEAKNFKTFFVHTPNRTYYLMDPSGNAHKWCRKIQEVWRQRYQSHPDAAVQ
Particulars: 10 μM; cited from earlier work.

For assay [7], the target named is T1, MK5. Conditions: read-out: IC50 MK5; cited from earlier work. This is another data set of the same source.
Assay [8] deals with Aurora B. Particulars: 10 μM; cited from earlier work.
For assay [9], the target named is T2, DYRK1A. Conditions: 10 μM; cited from earlier work. This is another data set of the same source.
Assay [10] concerns IKKβ. Conditions: 10 μM; cited from earlier work.
In assay [11] the target is MK3 (Homo sapiens, UniProt Q16644). Particulars: 10 μM; cited from earlier work.
Sequence of MK3 (Q16644 whole entry, species assumed): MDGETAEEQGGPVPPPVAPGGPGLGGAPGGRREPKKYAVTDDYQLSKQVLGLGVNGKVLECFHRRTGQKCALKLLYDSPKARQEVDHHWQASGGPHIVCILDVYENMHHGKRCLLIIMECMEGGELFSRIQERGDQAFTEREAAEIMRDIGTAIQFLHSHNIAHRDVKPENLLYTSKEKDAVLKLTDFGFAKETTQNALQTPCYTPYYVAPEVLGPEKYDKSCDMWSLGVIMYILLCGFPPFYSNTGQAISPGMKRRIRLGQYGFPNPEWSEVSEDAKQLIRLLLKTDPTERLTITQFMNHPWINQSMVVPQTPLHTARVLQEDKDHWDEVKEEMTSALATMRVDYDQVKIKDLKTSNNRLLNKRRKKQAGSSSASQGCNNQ
For assay [12], the system named is ERK8. Conditions: 10 μM; cited from earlier work.
In assay [13] the test system is GSK3β. Conditions: 10 μM; cited from earlier work.
For assay [14], the system named is RSK2. Conditions: 10 μM; cited from earlier work.
The subject of assay [15] is MSK1. Particulars: 10 μM; cited from earlier work.
Assay [16] concerns p70^S6K. Conditions: 10 μM; cited from earlier work.
Assay [17] has as its target T3, PDK1. Conditions: 10 μM; cited from earlier work. This is another data set of the same source.
Assay [18] concerns PHK. Particulars: 10 μM; cited from earlier work.
Assay [19] deals with PKA (Homo sapiens, UniProt P17612). Conditions: 10 μM; cited from earlier work.
Assay [20] deals with PKB2. Particulars: 10 μM; cited from earlier work.
Assay [21] has as its target PLK1 (Homo sapiens, UniProt P53350). Particulars: 10 μM; cited from earlier work.
For assay [22], the system named is p38δ. Conditions: 10 μM; cited from earlier work.
Assay [23] relates to smMLCK. Conditions: 10 μM; cited from earlier work.
Assay [24] concerns PKA-induced nuclear export of MK5. In words: PKA-induced nuclear export of EGFP-MK5 in PC12 cells. Format: cell-based. Particulars: 10 μM forskolin, 30 min, no compound 11, untreated control 6%. In a few lines: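 PC12 cells were grown in F-12K with 2 mM L-glutamine, 1.5 g/l sodium bicarbonate, 15% horse serum, 2.5% fetal calf serum, penicillin and streptomycin. They were transfected with EGFP-MK5 by nucleofection, then left untreated or pretreated with 20 μM test compound. Next came 10 μM forskolin for 30 min. Cells were fixed in 4% formaldehyde for 10 min and washed in PBS. Several hundred cells were scored by confocal microscopy for nuclear plus cytosolic EGFP-MK5.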

Read-outs that look alike come from different tables or passages of the source.

Sequence of PLK1 (P53350 whole entry): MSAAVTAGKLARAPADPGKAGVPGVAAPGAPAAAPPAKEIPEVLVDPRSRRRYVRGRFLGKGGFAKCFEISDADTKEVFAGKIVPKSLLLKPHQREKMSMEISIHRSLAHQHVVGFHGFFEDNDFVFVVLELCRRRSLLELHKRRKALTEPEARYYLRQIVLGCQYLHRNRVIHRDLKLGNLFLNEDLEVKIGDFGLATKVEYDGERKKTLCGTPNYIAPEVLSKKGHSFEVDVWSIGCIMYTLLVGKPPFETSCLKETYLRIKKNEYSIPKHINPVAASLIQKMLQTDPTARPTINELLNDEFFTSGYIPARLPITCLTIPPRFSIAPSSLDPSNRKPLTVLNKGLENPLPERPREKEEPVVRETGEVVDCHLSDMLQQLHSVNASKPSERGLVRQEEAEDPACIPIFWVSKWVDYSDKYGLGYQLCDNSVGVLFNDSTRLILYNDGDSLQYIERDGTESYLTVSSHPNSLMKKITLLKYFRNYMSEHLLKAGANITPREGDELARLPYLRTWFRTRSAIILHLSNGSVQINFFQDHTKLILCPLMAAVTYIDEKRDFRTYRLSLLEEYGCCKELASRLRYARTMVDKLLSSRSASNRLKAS

Consider `CCN1C[C@]2(COC)[C@H](O)C[C@H](OC)[C@@]34[C@@H]5C[C@@]6(O)[C@H](OC(=O)c7ccccc7)[C@@H]5[C@@](OC(C)=O)([C@@H]([C@H](OC)[C@H]23)[C@@H]14)[C@@H](O)[C@@H]6OC` [Compound 6, aconitine], for which the “inhibition of MK5 enzyme activity (in words)” value in assay [1] is “completely blocked”.

For the compound `CCN1C[C@]2(COC)[C@H](O)C[C@H](OC)[C@]34C1[C@H]([C@H](OC)[C@H]23)[C@]1(O)[C@H]2[C@@H](O)[C@](O)(C[C@H]24)[C@@H](OC)[C@@H]1O` [Compound 8, aconine], in [1], the affinity, expressed as Ki, was 301 µM and the “inhibition of MK5 enzyme activity (in words)” value was “completely blocked”. The “IC50 MK5 (in words)” value in assay [1] (dose-response, PRAKtide substrate) is given as “in the mM range”. Also, the “mode of inhibition against ATP” value in assay [1] (varying ATP concentrations, Lineweaver-Burk) was “ATP-competitive”.

Take `O=C(O[C@@H]1Cc2c(O)cc(O)cc2O[C@@H]1c1cc(O)c(O)c(O)c1)c1cc(O)c(O)c(O)c1` [EGCG, epigallocatechin gallate]: the half-inhibitory concentration (IC50) in [2] was less than 10 µM. In addition, the “inhibition of in vitro kinase activity of ERK2” value in assay [3] is recorded as ~ 90%. In [4], the “inhibition of in vitro kinase activity of DYRK1A” value is on record as ~ 90%. Besides, the “inhibition of in vitro kinase activity of ROCK-II” value in assay [5] was ~ 90%. Besides, the “inhibition of in vitro kinase activity of PDK1” value in assay [6] is reported as ~ 90%.

As for `COc1ccc(C=CC(=O)c2c(O)cc(OC)cc2OC)cc1` [flavokavain A], the IC50 in assay [7] was 10 µM. In addition, the “inhibition of Aurora B (in words, relative to MK5)” value in [8] is “more or to a similar extent”. The “inhibition of DYRK1A (in words, relative to MK5)” value in assay [9] is “more or to a similar extent”. In addition, in assay [10], the “inhibition of IKKβ (in words, relative to MK5)” value was “more or to a similar extent”. In addition, the “inhibition of MK3 (in words, relative to MK5)” value in [11] is on record as “more or to a similar extent”. Moreover, the “inhibition of ERK8” value in assay [12] is listed as 40–70%. In addition, the “inhibition of GSK3β” value in assay [13] is listed as 40–70%. Besides, the “inhibition of RSK2” value in [14] is given as 40–70%. The “inhibition of MSK1” value in assay [15] is 40–70%. In addition, the “inhibition of p70^S6K” value in assay [16] is 40–70%. In addition, the “inhibition of PDK1” value in [17] is 40–70%. Besides, in assay [18], the “inhibition of PHK” value is 40–70%. Also, the “inhibition of PKA” value in [19] was 40–70%. Moreover, in [20], the “inhibition of PKB2” value was 40–70%. Also, the “inhibition of PLK1” value in assay [21] is recorded as 40–70%. Moreover, the “inhibition of p38δ” value in assay [22] is 40–70%. Also, in assay [23], the “inhibition of smMLCK” value was 40–70%.

As for `C=C[C@@]1(C)CC(=O)[C@]2(O)[C@@]3(C)[C@@H](O)CCC(C)(C)[C@@H]3[C@H](O)[C@H](OC(C)=O)[C@@]2(C)O1` [forskolin], the “cells displaying both nuclear and cytosolic EGFP-MK5” value in assay [24] is on record as “approximately 84%”; in [24] (listed as Forskolin), 84%.
